pIC50: −log10 of the molar value.
Key:
[1] = Tissue distribution after IV administration; assay type: in vivo, Sprague-Dawley male rats; conditions: for AUC0 − t: 5 mg/kg IV, rats; for Cmax: male, Sprague-Dawley, rat, iv, 5 mg/kg
Summary of the method: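 Male Sprague-Dawley rats (8–12 weeks), 27 per group (free drug or one of two nanoparticle formulations), 3 rats at each of nine time points. Single 5 mg/kg IV dose. CO2 euthanasia; tissues excised, saline-rinsed, homogenized 1:4 in PBS pH 7.4, stored at −85 °C. LC-MS/MS against matrix-matched calibration (1.03–1026.00 ng/mL). Noncompartmental AUC0–t and Cmax; Kp as tissue/plasma AUC ratio; means reported.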

SH-SY5Y cells = test: MTT colorimetric cytotoxicity assay; assay type: cell-based; conditions: Homo sapiens, 24 h
Summary of the method: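 SH-SY5Y cells were grown in DMEM with 10% FBS at 0.1 × 10^5 cells/well for 24 h at 37 °C ([…]/5% CO2) to half-confluence. After a PBS wash and 1 h in serum-free medium, cells received free or nanoparticle test compound (0.05–100 µM) or serum-free medium for 24 h. MTT (1 mg/mL) was added for 4 h; formazan was dissolved in DMSO and read at 540 nm. Viability is expressed as % of control.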

[2] = Plasma pharmacokinetics after IV administration; assay type: in vivo, Sprague-Dawley male rats; conditions: male, Sprague-Dawley, rat, 5 mg/kg
Summary of the method: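 Male Sprague-Dawley rats (8–12 weeks) received 5 mg/kg IV. Blood was taken retro-orbitally under isoflurane into K2EDTA at 0.08–24 h (nine points, 3 rats each), and plasma was stored at -85 °C. LC-MS/MS quantification used a 1.03–1026.00 ng/mL calibration with 1/x2 weighting. Noncompartmental analysis on means: AUC by mixed log-linear method, CL = Dose/AUCinf, Vss = CL×MRT.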

CC(=O)c1c(C)c2cnc(Nc3ccc(N4CCNCC4)cn3)nc2n(C2CCCC2)c1=O [Palbo, Palbociclib]
AUC0 − t ([1]; brain posterior region): 757.5 ng·h/g | AUC0 − t ([1]; cerebellum): 402.5 ng·h/g | AUC0 − t ([1]; frontal cortex): 383.8 ng·h/g | Cmax ([1]; cerebellum): 120 ng/g | Cmax ([1]; frontal cortex): 129 ng/g | Cmax ([1]; kidney): 485 ng/g | Cmax ([1]; liver): 2440 ng/g | Cmax ([1]; lungs): 12700 ng/g | Cmax ([1]; posterior brain region): 162 ng/g | pIC50 (SH-SY5Y cells): 6.07 | AUC(0-inf) [2]: 1920 ng·h/mL | clearance ([2]; CL, 5 mg/kg IV, rats): 21.8 mL/min/kg

From paper PMC12322058 (Scientific Reports, 2025)
